The results in this text go back to PubChem BioAssay AID624062 (Broad Institute, 2012).

Inconclusive results are not listed.

The experiment has as its system S. cerevisiae W303 JC-1 mitochondrial potential, flow cytometry. The experiment can be described thus: yeast mitochondrial potential disruption, JC-1 dye – flow cytometry, single point, powder samples, mechanism study for antifungal respiration inhibitor project (AID 624062). Conditions: hits give high values. Summed up:
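Test system: Saccharomyces cerevisiae strain W303-1a, whole yeast cells | Quantity: Yeast culture diluted to OD600 of 0.1 | Medium: Glucose (2%) SD-CSM medium | Also added: JC-1 dye at 1 µg/mL | Times: 90 min pre-growth, then 4 h compound exposure, both 30 °C | Technique: Flow cytometry of JC-1 red and green emission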
Background: Flow cytometry measures light scatter and fluorescence of single cells or particles in a stream.

For the compound `CCOC(=O)N1C(=O)C2(CCCCC2)N(c2ccc(C)cc2)C1=S`, the mitochondrial depolarization score was 18.6.
